The source made the active and inactive calls. The rule behind the calls is not given here.
Assays:
[1] = Selectivity index, CC50 for rat L-6 cells to IC50 for erythrocytic stage of chloroquine - and pyrimethamine-resistant Plasmodium falciparum K1; assay type: functional
Outline: (§1)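 K1 erythrocytic stages were cultured in hypoxanthine-free RPMI 1640 with Albumax, A+ RBC at 2.5% hematocrit and 0.3% parasitemia. DMSO stocks were 10 mg/ml; seven twofold dilutions covered 5 to 0.156 μg/ml. Plates were held at 37°C in 4% CO2/3% O2/93% N2 for 48 h, then 0.5 μCi [3H]hypoxanthine was added for 24 h and scintillation counted. IC50 from sigmoidal curves. SI = L-6 CC50/IC50.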

Plasmodium falciparum = test: Antiplasmodial activity against erythrocytic stage of chloroquine - and pyrimethamine-resistant Plasmodium falciparum K1 assessed as [3H]hypoxanthine incorporation after 48 hrs; assay type: functional, organism-based; outline: as §1
[2] = Cytotoxicity against rat L6 cells after 72 hrs by microplate alamar blue assay; assay type: cell-based
Outline: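 Rat skeletal myoblast L-6 cells, 4 × 10^4/well in RPMI 1640 with L-glutamine and 10% FBS, were given seven threefold dilutions (90 to 0.123 μg/ml) for 72 h. Alamar Blue was added for 2 h and fluorescence read at ex 536/em 588 nm. Tested in duplicate, assay repeated at least once.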

Trypanosoma cruzi = test: Antitrypanosomal activity against Trypanosoma cruzi Tulahuen C2C4 trypomastigote after 48 hrs; assay type: functional, organism-based; conditions: Tulahuen C2C4, 48 h
Outline: (§2)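 T. cruzi Tulahuen C2C4 (LacZ) trypomastigotes, 5,000/well, were added to rat L-6 myoblasts seeded 24 h earlier in RPMI 1640 with 10% FBS. After 48 h the medium was replaced with seven threefold drug dilutions (90 to 0.123 μg/ml) and incubated 96 h. CPRG-Nonidet was added and read at 540 nm after 2–6 h to give IC50. Duplicates, assay repeated at least once. SI = L-6 CC50/parasite IC50.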

Leishmania donovani = test: Antileishmanial activity against Leishmania donovani MHOM/ET/67/L82 amastigote after 72 hrs; assay type: functional, organism-based; conditions: MHOM/ET/67/L82, 72 h
Outline: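 Axenic amastigotes were grown at 37°C under 5% CO2 in SM medium, pH 5.4, with 10% heat-inactivated FBS. 10^5 per well were exposed 72 h to serial dilutions (30 to 0.041 μg/ml). Alamar Blue was added for 2 h, then fluorescence read at ex 536/em 588 nm as % of control. IC50 came from sigmoidal curves. Duplicates, repeated at least once.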

[3] = Selectivity index, CC50 for rat L-6 cells to IC50 for Trypanosoma brucei rhodesiense ST1B900 trypomastigote […]; assay type: functional
Outline: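 Bloodstream-form STIB900, 10^4/well in supplemented MEM with 15% heat-inactivated horse serum, were exposed to seven threefold dilutions (90 to 0.123 μg/ml) for 72 h at 37°C, 5% CO2. Alamar Blue was added for 2–4 h, then fluorescence read at ex 536/em 588 nm. SI = L-6 CC50/IC50. Duplicates, repeated at least once.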

[4] = Selectivity index, CC50 for rat L-6 cells to IC50 for Trypanosoma cruzi Tulahuen C2C4 trypomastigote; assay type: functional; outline: as §2
[5] = system: Trypanosoma brucei rhodesiense; test: Antitrypanosomal activity against Trypanosoma brucei rhodesiense ST1B900 trypomastigote infected in NMR1 mouse assessed as survival of mouse at 50 mg/kg, ip administered on day 3 post infection for 4 days; assay type: functional, organism-based; design: dose 50 mg/kg

Compound	Selectivity Index [1]	IC50 (Plasmodium falciparum) [µM]	CC50 at 72 h [2] [µM]	IC50 (Trypanosoma cruzi) [µM]	IC50 (Leishmania donovani) [µM]	Selectivity Index [3]	Selectivity Index [4]	Activity [5]
N=C(N)NCCCCCCCCCNC(=N)N.O=S(=O)(O)O	>3162	0.084	> 265					
O=[N+]([O-])c1cccc(NC2CCN(CCc3ccccc3)CC2)c1		10.6	257	46.1	23.2			
CC(C)(C)OC(=O)NCCCCNC1CCN(CCc2ccccc2)CC1		1.28	155	56.3	> 80			
CCC(=O)N(CCCN/C(=N/C(=O)OC(C)(C)C)NC(=O)OC(C)(C)C)C1CCN(CCc2ccccc2)CC1		1.35	80.7	> 53	31			
CCC(=O)N(CCCCCCCCN/C(=N/C(=O)OC(C)(C)C)NC(=O)OC(C)(C)C)C1CCN(CCc2ccccc2)CC1	35	0.6	21.5	12.3	14.8			
N=C(N)NCCCCCCNC(=N)N.O=S(=O)(O)O	>679	0.445	> 302					
CC(C)(C)OC(=O)NCc1cccc(CNC2CCN(CCc3ccccc3)CC2)c1		1.66	111	17.3	78.1	219		
CC(C)(C)OC(=O)NCCCCCNC1CCN(CCc2ccccc2)CC1		1.53	95.6	69	> 77			
CC(C)(C)OC(=O)NCCCNC1CCN(CCc2ccccc2)CC1		2.08	129	55.4	68.9			
CCC(=O)N(CCCCCCCCCCCCN/C(=N/C(=O)OC(C)(C)C)NC(=O)OC(C)(C)C)C1CCN(CCc2ccccc2)CC1	18	0.41	7.54	5.2	5.78		<3	
CC(C)(C)OC(=O)NCCNC1CCN(CCc2ccccc2)CC1		2.06	174	55.5	81.2			
CC(C)(C)OC(=O)NCCCCCCCCCCCCNC1CCN(CCc2ccccc2)CC1	25	0.32	8.2	3.16	17.8	52	<3	
CC(C)(C)OC(=O)NCCCCCCCNC1CCN(CCc2ccccc2)CC1	42	0.77	32.9	11.9	> 72	41		
N=C(N)NCCCCCCCCNC(=N)N.O=S(=O)(O)O	>2608	0.106	> 276					
CC(C)(C)OC(=O)NCCCCCCCCNC1CCN(CCc2ccccc2)CC1	25	0.62	15.5	5.72	> 69	130	<3	inactive
CCC(=O)N(CCCCCCCCCNC(=O)OC(C)(C)C)C1CCN(CCc2ccccc2)CC1		1.43	16	11.7	34.8			
CCC(=O)N(CCCCCCCCCCCCNC(=O)OC(C)(C)C)C1CCN(CCc2ccccc2)CC1		1.32	13.8	8.07	6.2		<3	
CCCCCCCCCCCCCCCCOP(=O)([O-])OCC[N+](C)(C)C [MILTEFOSINE]					0.205			
CCC(=O)N(CCN/C(=N/C(=O)OC(C)(C)C)NC(=O)OC(C)(C)C)C1CCN(CCc2ccccc2)CC1		1.85	35.6	36.8	19.1			
CC(C)(C)OC(=O)NCCCCCCNC1CCN(CCc2ccccc2)CC1	43	0.9	39.3	28.6	> 74	36		
CCC(=O)N(CCCCCCN/C(=N/C(=O)OC(C)(C)C)NC(=O)OC(C)(C)C)C1CCN(CCc2ccccc2)CC1	29	0.85	24.9	23.2	13.2			
CCCCCCCCCCCCCNC(=N)N.O=S(=O)(O)O [AMINO(TRIDECYLAMINO)METHANIMINIUM HYDROGENSULFATE]	2.4	7.98	19.6					
CC(C)(C)OC(=O)NCCCCCCCCCNC1CCN(CCc2ccccc2)CC1	16	0.36	6.05	3.73	> 67	48	<3	
